Laboratory results from ChEMBL document CHEMBL5352462, “Resveratrol derivatives: Synthesis and their biological activities” (Eur J Med Chem, 2023).

Experiments:
HT-29 = assay: Cytotoxicity against human HT-29 cells incubated for 24 hrs by MTT assay; format: functional, cell-based; conditions: HT-29, 24 h
Procedure, shortened: (§1)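 Cells plated at 1.5 × 10⁵ per well, allowed to adhere overnight, medium refreshed, then treated at 10, 50 and 100 μM for 24 h; DMSO vehicle controls (<0.1%). Medium replaced after 72 h. MTT at 5 mg/mL in PBS added, 3 h at 37 °C in 5% CO₂; formazan dissolved in DMSO, absorbance read at 550 nm. IC50 from dose-response curves, mean ± SE of three independent experiments.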

[1] = Lipophilicity, logP of compound; format: physicochemical; conditions: octanol/water
Procedure, shortened: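 Log P calculated in silico, not measured experimentally.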

HCT cell line [2] = assay: Cytotoxicity against HCT cell expressing KRAS assessed as growth inhibition by measuring synthetic lethality at 0.2 uM relative to control; format: functional; conditions: Homo sapiens
HCT cell line [3] = assay: Cytotoxicity against HCT cell expressing KRAS assessed as growth inhibition by measuring synthetic lethality at 2 uM relative to control; format: functional; conditions: Homo sapiens
HCT cell line [4] = assay: Cytotoxicity against HCT cell expressing KRAS assessed as growth inhibition by measuring synthetic lethality at 20 uM relative to control; format: functional; conditions: Homo sapiens
RKO = assay: Cytotoxicity against human RKO cell expressing KRAS assessed as growth inhibition by measuring synthetic lethality at 0.2 uM relative to control; format: functional
HCT-116 [5] = assay: Cytotoxicity against HCT-116 cell expressing KRAS assessed as growth inhibition by measuring synthetic lethality at 2 uM relative to control; format: functional; conditions: Homo sapiens
HCT-116 [6] = assay: Cytotoxicity against HCT-116 cell expressing KRAS assessed as growth inhibition by measuring synthetic lethality at 20 uM relative to control; format: functional; conditions: Homo sapiens
COLO 320 [7] = assay: Cytotoxicity against human COLO 320 cell expressing KRAS assessed as growth inhibition by measuring synthetic lethality at 0.2 uM relative to control; format: functional
COLO 320 [8] = assay: Cytotoxicity against human COLO 320 cell expressing KRAS assessed as growth inhibition by measuring synthetic lethality at 2 uM relative to control; format: functional
COLO 320 [9] = assay: Cytotoxicity against human COLO 320 cell expressing KRAS assessed as growth inhibition by measuring synthetic lethality at 20 uM relative to control; format: functional
SNU-C1 [10] = assay: Cytotoxicity against human SNU-C1 cell expressing KRAS assessed as growth inhibition by measuring synthetic lethality at 0.2 uM relative to control; format: functional
SNU-C1 [11] = assay: Cytotoxicity against human SNU-C1 cell expressing KRAS assessed as growth inhibition by measuring synthetic lethality at 2 uM relative to control; format: functional
SNU-C1 [12] = assay: Cytotoxicity against human SNU-C1 cell expressing KRAS assessed as growth inhibition by measuring synthetic lethality at 20 uM relative to control; format: functional
[13] = biological target: Calcitonin gene-related peptide type 1 receptor (Homo sapiens) (UniProt Q16602); assay: Inhibition of human CGRP1 at 30 uM relative to control
[14] = biological target: Calcitonin gene-related peptide type 1 receptor (Homo sapiens, UniProt O60894+Q16602); assay: Inhibition of human CGRP1
MIA PaCa-2 = assay: Cytotoxicity against human MIA PaCa-2 cells incubated for 24 hrs by MTT assay; format: functional, cell-based; conditions: MIA PaCa-2, 24 h; procedure, shortened: as §1
[15] = biological target: Microtubule-associated protein tau (Homo sapiens) (UniProt P10636); assay: Inhibition of Tau in human Huh-7 cells at 40 uM relative to control; format: cell-based
Chain of Microtubule-associated protein tau (Homo sapiens) (P10636 whole entry): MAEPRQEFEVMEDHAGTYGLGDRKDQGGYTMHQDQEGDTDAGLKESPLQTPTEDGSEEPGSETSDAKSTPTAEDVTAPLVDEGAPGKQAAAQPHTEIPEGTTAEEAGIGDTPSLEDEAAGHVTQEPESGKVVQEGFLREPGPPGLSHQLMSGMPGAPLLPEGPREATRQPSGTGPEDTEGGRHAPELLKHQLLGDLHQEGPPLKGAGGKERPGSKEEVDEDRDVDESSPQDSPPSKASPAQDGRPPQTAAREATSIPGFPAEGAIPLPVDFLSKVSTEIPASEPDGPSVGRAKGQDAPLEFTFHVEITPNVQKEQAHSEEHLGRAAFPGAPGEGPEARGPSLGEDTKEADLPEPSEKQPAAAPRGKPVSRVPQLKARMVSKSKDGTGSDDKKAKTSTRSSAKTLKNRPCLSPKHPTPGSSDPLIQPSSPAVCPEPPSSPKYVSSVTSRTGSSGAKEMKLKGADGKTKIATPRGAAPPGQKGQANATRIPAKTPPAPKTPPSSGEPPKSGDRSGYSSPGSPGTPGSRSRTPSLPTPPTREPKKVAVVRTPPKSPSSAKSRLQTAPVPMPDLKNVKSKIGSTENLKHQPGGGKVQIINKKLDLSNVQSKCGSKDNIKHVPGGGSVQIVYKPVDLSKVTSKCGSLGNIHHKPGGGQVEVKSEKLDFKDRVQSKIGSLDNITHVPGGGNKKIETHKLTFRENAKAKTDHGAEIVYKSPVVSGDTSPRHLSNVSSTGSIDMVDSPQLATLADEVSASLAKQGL

Chain of Calcitonin gene-related peptide type 1 receptor (Homo sapiens) (Q16602 whole entry): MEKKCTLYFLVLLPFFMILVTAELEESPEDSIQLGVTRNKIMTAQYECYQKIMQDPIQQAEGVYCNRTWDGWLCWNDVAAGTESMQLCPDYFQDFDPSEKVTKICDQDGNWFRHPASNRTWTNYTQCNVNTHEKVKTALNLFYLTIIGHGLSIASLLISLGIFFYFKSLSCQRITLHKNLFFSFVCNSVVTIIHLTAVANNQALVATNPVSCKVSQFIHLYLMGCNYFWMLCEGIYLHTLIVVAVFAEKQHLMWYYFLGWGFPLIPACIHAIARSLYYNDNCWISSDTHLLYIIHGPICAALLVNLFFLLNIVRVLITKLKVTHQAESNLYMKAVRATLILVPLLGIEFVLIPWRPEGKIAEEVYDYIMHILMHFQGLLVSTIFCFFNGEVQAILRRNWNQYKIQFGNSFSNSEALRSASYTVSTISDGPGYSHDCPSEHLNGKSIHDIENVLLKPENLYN
Chain of Calcitonin gene-related peptide type 1 receptor (Q16602 whole entry, one chain of several): as the sequence (Q16602 whole entry) above

Structure (SMILES): Oc1ccc2cc(-c3cc(O)c(O)c(O)c3)oc2c1
- IC50 (HT-29): 56 µM
- logP [1]: 1.82
- inhibition at 0.2 µM (HCT cell line [2]): 15.6%
- inhibition at 2 µM (HCT cell line [3]): 0.5%
- inhibition at 20 µM (HCT cell line [4]): 0%
- inhibition at 0.2 µM (RKO): 2.7%
- inhibition at 2 µM (HCT-116 [5]): 33%
- inhibition at 20 µM (HCT-116 [6]): 85.9%
- inhibition at 0.2 µM (COLO 320 [7]): 0%
- inhibition at 2 µM (COLO 320 [8]): 0%
- inhibition at 20 µM (COLO 320 [9]): 0%
- inhibition at 0.2 µM (SNU-C1 [10]): 5.8%
- inhibition at 2 µM (SNU-C1 [11]): 3.1%
- inhibition at 20 µM (SNU-C1 [12]): 11.2%
- inhibition [13]: 59.9%
- IC50 [14]: 2.77 µM

Structure (SMILES): CCCCCCCCCCCC(=O)Oc1ccc(C=Cc2cc(OC(=O)CCCCCCCCCCC)cc(OC(=O)CCCCCCCCCCC)c2)cc1
- IC50 (HT-29): 134 µM
- IC50 (MIA PaCa-2): 198 µM
- logP [1]: > 11.2

Structure (SMILES): OCCOc1ccc(/C=C/c2cc(OCCO)cc(OCCO)c2)cc1
- IC50 (HT-29): 23 µM
- IC50 (MIA PaCa-2): 79 µM
- logP [1]: 2.29

Structure (SMILES): COc1ccc(/C=C/c2cc(OC)cc(OC)c2)cc1 [TRISMETHOXYRESVERATROL]
- IC50 (MIA PaCa-2): 35 µM
- logP [1]: 3.85

Structure (SMILES): Oc1cc(O)cc(-c2cc3ccc(O)cc3o2)c1 [MORACIN M]
- IC50 (HT-29): 73 µM
- logP [1]: 2.21

Structure (SMILES): CC(C)(C)C(=O)Oc1ccc(/C=C/c2cc(OC(=O)C(C)(C)C)cc(OC(=O)C(C)(C)C)c2)cc1
- IC50 (HT-29): 56 µM
- IC50 (MIA PaCa-2): 39 µM
- logP [1]: 8.76

Structure (SMILES): Oc1ccc(/C=C/c2cc(O)c(O)c(O)c2)c(O)c1
- IC50 (HT-29): 78 µM
- IC50 (MIA PaCa-2): 96 µM
- logP [1]: 2.28

Structure (SMILES): Oc1ccc(/C=C/c2cc(O)cc(O)c2)cc1 [RESVERATROL]
- inhibition [15]: 21.3%
- IC50 (HT-29): 78 µM
- IC50 (MIA PaCa-2): 132 µM
- inhibition [13]: 2.3%

Structure (SMILES): COc1ccc(OC)c(-c2cc3ccc(OCc4ccccc4)cc3[nH]2)c1
- IC50 (HT-29): 239 µM
- logP [1]: 5.15
- inhibition at 0.2 µM (HCT cell line [2]): 0%
- inhibition at 2 µM (HCT cell line [3]): 6.9%
- inhibition at 20 µM (HCT cell line [4]): 48.9%
- inhibition at 0.2 µM (RKO): 77.3%
- inhibition at 2 µM (HCT-116 [5]): 45.6%
- inhibition at 20 µM (HCT-116 [6]): 89.7%
- inhibition at 0.2 µM (COLO 320 [7]): 0%
- inhibition at 2 µM (COLO 320 [8]): 0%
- inhibition at 20 µM (COLO 320 [9]): 0%
- inhibition at 0.2 µM (SNU-C1 [10]): 7.4%
- inhibition at 2 µM (SNU-C1 [11]): 13.9%
- inhibition at 20 µM (SNU-C1 [12]): 44.5%

Structure (SMILES): COc1ccc(-c2cc3cc(C)cc(C)c3[nH]2)cc1
- IC50 (HT-29): 331 µM
- logP [1]: 4.15

Structure (SMILES): COc1ccc(-c2cc3cc(OC)cc(OC)c3[nH]2)cc1
- IC50 (HT-29): 211 µM
- logP [1]: 2.93

Structure (SMILES): COc1cc(-c2cc3ccc(O)cc3o2)cc(OC)c1OC
- inhibition [15]: 58%
- IC50 (HT-29): 14 µM
- logP [1]: 2.61
- inhibition at 0.2 µM (HCT cell line [2]): 0%
- inhibition at 2 µM (HCT cell line [3]): 0.5%
- inhibition at 20 µM (HCT cell line [4]): 0%
- inhibition at 0.2 µM (RKO): 0%
- inhibition at 2 µM (HCT-116 [5]): 6.3%
- inhibition at 20 µM (HCT-116 [6]): 87.4%
- inhibition at 0.2 µM (COLO 320 [7]): 0%
- inhibition at 2 µM (COLO 320 [8]): 4.4%
- inhibition at 20 µM (COLO 320 [9]): 0%
- inhibition at 0.2 µM (SNU-C1 [10]): 8.7%
- inhibition at 2 µM (SNU-C1 [11]): 8.7%
- inhibition at 20 µM (SNU-C1 [12]): 14.9%
- inhibition [13]: 54.2%
- IC50 [14]: 2.41 µM

Structure (SMILES): COc1cc(OC)cc(-c2cc3ccc(O)cc3o2)c1
- IC50 (HT-29): 19 µM
- logP [1]: 2.74

Structure (SMILES): COc1ccc(OC)c(-c2cc3ccc(O)cc3[nH]2)c1
- IC50 (HT-29): 10 µM
- logP [1]: 2.66
- inhibition at 0.2 µM (HCT cell line [2]): 0%
- inhibition at 2 µM (HCT cell line [3]): 0%
- inhibition at 20 µM (HCT cell line [4]): 6.3%
- inhibition at 0.2 µM (RKO): 9.4%
- inhibition at 2 µM (HCT-116 [5]): 0%
- inhibition at 20 µM (HCT-116 [6]): 0%
- inhibition at 0.2 µM (COLO 320 [7]): 0%
- inhibition at 2 µM (COLO 320 [8]): 0%
- inhibition at 20 µM (COLO 320 [9]): 55.3%
- inhibition at 0.2 µM (SNU-C1 [10]): 0%
- inhibition at 2 µM (SNU-C1 [11]): 0%
- inhibition at 20 µM (SNU-C1 [12]): 30.3%

Structure (SMILES): COc1ccc(/C=C/c2cc(OC)c(OC)c(OC)c2)c(OC)c1
- IC50 (HT-29): 12 µM
- IC50 (MIA PaCa-2): 28 µM
- logP [1]: 3.59
